High-throughput results: PubChem BioAssay, several laboratories
A selection: hits, their analogues and other compounds. The true share with any hit is near 2%.
IMP-1 inh: inhibitors of Pseudomonas aeruginosa IMP-1 metallo-beta-lactamase. 290,000 tested, 0.45% active. inhibition, % at 5.6 µM. purified IMP-1, nitrocefin hydrolysis, epi-absorbance fluorescence;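 active means inhibition above the mean plus 3 SD of all compounds in the same screening run, cut at about 4.5% in these data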;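 further: 0% = IMP-1 with DMSO and 100% = DMSO wells lacking enzyme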
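Assay system: purified IMP-1; Quantity: IMP-1 0.2 nM before substrate addition; Medium: HEPES buffer pH 7.1 with ZnSO4 and Brij 35; Incubation: 15 min enzyme–compound preincubation, then 25 min nitrocefin reaction, 25 °C; Signal: fluorescence quenching readout, ex 480/em 530 nm; Controls: DMSO with and without IMP-1; Repeats: singlicate testing.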
ATG4B inh: blocks human ATG4B protease cleavage of LC3 substrate; Q9Y4P1; ATG4B cleavage of LC3-PLA2, NBD-HPC fluorescence, 1 h; inhibition, % at 8.33 µM; 340,000 tested, 0.51% active; AID 504462; in the data active means inhibition above about 40%
Target sequence (Q9Y4P1 whole entry, looked up): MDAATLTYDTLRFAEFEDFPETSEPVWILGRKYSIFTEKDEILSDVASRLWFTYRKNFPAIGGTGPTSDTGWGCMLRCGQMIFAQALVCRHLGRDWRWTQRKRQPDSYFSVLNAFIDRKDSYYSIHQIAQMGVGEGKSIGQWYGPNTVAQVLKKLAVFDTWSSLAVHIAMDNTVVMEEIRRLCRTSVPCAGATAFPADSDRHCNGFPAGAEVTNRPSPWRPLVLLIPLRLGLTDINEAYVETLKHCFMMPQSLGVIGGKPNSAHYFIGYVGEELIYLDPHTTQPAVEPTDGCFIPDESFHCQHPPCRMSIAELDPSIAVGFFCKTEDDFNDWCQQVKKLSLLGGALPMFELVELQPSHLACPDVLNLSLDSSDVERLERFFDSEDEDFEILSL
VIM-2 inhibitor: blocks Pseudomonas aeruginosa VIM-2 metallo-beta-lactamase; 290,000 tested, 0.89% active; inhibition, % at 5.6 µM; AID 1527; purified VIM-2, nitrocefin hydrolysis, epi-absorbance fluorescence;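 active means inhibition above the mean of all tested compounds plus 3 SD, cutoff set per screening run, cut at about 7.5% in these data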;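 further: red hydrolysis product quenches plate fluorescence so inhibitors raise well fluorescence; 0% = enzyme with DMSO and 100% = DMSO without enzyme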
PvdQ acylase: blocks Pseudomonas aeruginosa PvdQ acylase activity; purified PvdQ acylase, fluorescence plate reader; inhibition, % at 10 µM; 340,000 tested, 0.063% active; in the data active means inhibition above about 30%, passing the limit was not always enough;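 further: 0% = vehicle neutral wells and 100% = reference inhibitor wells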
HKDC1 inhibitor: HKDC1 (human) hexokinase inhibition. Q2TB90. recombinant HKDC1, G6PDH/diaphorase resazurin coupled fluorescence. inhibition, % at 20 µM. 340,000 tested, 0.16% active. AID 493160;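 active means inhibition above about 35% when tested at 20 µM, limit read from the data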;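 further: plate controls were DMSO wells with enzyme for no effect and DMSO wells lacking enzyme for full effect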
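Incubation: 90 min at room temperature in dark / Material: recombinant HKDC1 (HK5) hexokinase enzyme, produced in-house / Quantity: enzyme 5 µg/mL final / Compound: one dose of 20 µM, 1% DMSO / Reagent: glucose and ATP substrates / Buffer or medium: Tris pH 8.0 buffer with MgCl2, Tween-20, BSA, BME / Technique: resorufin fluorescence at 613 nm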
MIN6 prolif: induces beta-cell replication in MIN6 cells; MIN6 cells proliferation, ATPlite luminescence, 48 h; cells starved in 0.2% serum; 100% = growth in 10% serum; proliferation, % at 10 µM; 330,000 tested, 0.29% active;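 active means compounds whose signal lies at least 3.5 SD above the mean of all wells on their plate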;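 further: 0% = DMSO-treated cells in low-serum medium and 100% = 10% serum control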
HKDC1 act conf: confirmation of human HKDC1 activators. 740 tested, 14% active. AID 504708. shares compounds with HKDC1 inhibitor. inhibition, % at 20 µM. recombinant HKDC1, G6PDH/diaphorase resazurin fluorescence; hits give low values;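 active means inhibition at or below a set negative limit, negative inhibition meaning the enzyme was activated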
* marks the source's active call; other numbers are inactive results; ! = a repeat was not active.

O=C(O)c1ccc2c(c1)C(=O)N(c1cccc(-c3nc4ccccc4s3)c1)C2=O was read as IMP-1 inh -2, ATG4B inh 9, VIM-2 inhibitor -3, PvdQ acylase 5, HKDC1 inhibitor 34, MIN6 prolif -4 and HKDC1 act conf -11.
For CC#CC(=O)N1CCC(CO)(CCc2ccccc2)CC1 the results were IMP-1 inh -4, ATG4B inh 10, VIM-2 inhibitor -6, PvdQ acylase -14, HKDC1 inhibitor -4 and MIN6 prolif -3.
`COc1ccc(-c2oc(NC(=O)CCl)c(C#N)c2-c2ccc(OC)cc2)cc1` gave IMP-1 inh -6, ATG4B inh 13, VIM-2 inhibitor -4, PvdQ acylase 12, HKDC1 inhibitor 46*, MIN6 prolif -3 and HKDC1 act conf 21.
For COc1ccc(N(C(=O)CCl)C(C(=O)NCCc2ccccc2)c2cccs2)cc1Cl (stereo not drawn) the results were IMP-1 inh -2, ATG4B inh -3, VIM-2 inhibitor -2, PvdQ acylase 0, HKDC1 inhibitor 32 and HKDC1 act conf 21.
`Cc1cccc(C(=O)N(CC(=O)Nc2sc(C)c(C)c2C(N)=O)C2CCCC2)c1` gave IMP-1 inh -2, ATG4B inh 2, VIM-2 inhibitor -2, PvdQ acylase 9, HKDC1 inhibitor -4 and MIN6 prolif -1.
For Cc1c(C)c2ccc(OCC(=O)NCc3ccccn3)cc2oc1=O the results were IMP-1 inh -2, ATG4B inh -4, VIM-2 inhibitor 2, PvdQ acylase -8, HKDC1 inhibitor -3 and MIN6 prolif 1.
`c1ccc2oc(C3=NNC(=NC4CC4)SC3)cc2c1` gave IMP-1 inh -5, ATG4B inh -9, VIM-2 inhibitor -4, PvdQ acylase 2, HKDC1 inhibitor -47, MIN6 prolif -4 and HKDC1 act conf -24.
`O=C(c1c[nH]c(C(=O)C(Cl)(Cl)Cl)c1)c1ccccc1F` gave IMP-1 inh -4, ATG4B inh -9, VIM-2 inhibitor -3, PvdQ acylase 6, HKDC1 inhibitor 37*, MIN6 prolif -2 and HKDC1 act conf 1.
For COc1cccc(N2C(=O)c3cccnc3C2O)c1 (stereo not drawn) the results were IMP-1 inh -2, ATG4B inh -2, VIM-2 inhibitor -2, PvdQ acylase -4, HKDC1 inhibitor -4 and MIN6 prolif -2.
`COc1ccc(Nc2nc3[nH]c(=O)cc(O)c3s2)cc1` gave IMP-1 inh -1, ATG4B inh -13, VIM-2 inhibitor -4, PvdQ acylase -11, HKDC1 inhibitor 3 and MIN6 prolif -2.
Screening COCCN1C=C2C(=O)C(C)(OC(=O)CCC(=O)OC)C(=O)C(Br)=C2C=C1c1ccc(OC)cc1 (stereo not drawn) returned ATG4B inh -3, PvdQ acylase -13, HKDC1 inhibitor 38*, MIN6 prolif -7 and HKDC1 act conf -4.
Screening CN(C(=O)c1cccc(S(=O)(=O)N2CCCC2)c1)C1CCCCC1 returned ATG4B inh -5, PvdQ acylase -1, HKDC1 inhibitor 3 and MIN6 prolif -4.
Screening COc1ccc(N2CCN(C(=O)CSc3nnc4c(C)cc5c(C)cc(C)cc5n34)CC2)cc1 returned IMP-1 inh -2, ATG4B inh -12, VIM-2 inhibitor -2, PvdQ acylase -8, HKDC1 inhibitor 43*, MIN6 prolif -5 and HKDC1 act conf 19.
For CC(C)n1c2ccccc2c2cc([N+](=O)[O-])ccc21 the results were IMP-1 inh -4, ATG4B inh -2, VIM-2 inhibitor -3, PvdQ acylase -5, HKDC1 inhibitor -9 and MIN6 prolif 0.
S=c1[nH]nc(-c2cccc(Cl)c2)n1/N=C/c1ccc(-c2ccccc2Br)o1 was read as IMP-1 inh -1, ATG4B inh 1, VIM-2 inhibitor -3, PvdQ acylase -4, HKDC1 inhibitor -9 and MIN6 prolif -2.
For O=C(c1ccsc1)N1CCCC(Nc2ccc(F)c(F)c2)C1 (stereo not drawn) the results were IMP-1 inh 1, ATG4B inh 22, VIM-2 inhibitor 0, PvdQ acylase -14, HKDC1 inhibitor 0 and MIN6 prolif 4.
For CC(C)COC(=O)c1cc(-c2ccc(/C=N/n3cnnc3)o2)ccc1Cl the results were IMP-1 inh -4, ATG4B inh -5, VIM-2 inhibitor 1, PvdQ acylase 1, HKDC1 inhibitor 1 and MIN6 prolif -5.
C[n+]1c(-c2ccccc2)cc2c(=Cc3ccccc3)c3ccccc3n21 was read as ATG4B inh 18, PvdQ acylase -17, HKDC1 inhibitor 42* and HKDC1 act conf -18.
For NC1=CC(=O)C(=O)c2ccccc21 the results were ATG4B inh -12, PvdQ acylase 2, HKDC1 inhibitor 49* and HKDC1 act conf 49.
Screening CC(=NNC(=S)N1CC2CCC(CC2)C1)c1cnccn1 returned ATG4B inh -7, PvdQ acylase -19, HKDC1 inhibitor -47 and HKDC1 act conf -31.
For Cc1nc(COC(=O)c2cc(O)c3ccccc3c2O)cs1 the results were IMP-1 inh -1, ATG4B inh -3, VIM-2 inhibitor 0, PvdQ acylase 4, HKDC1 inhibitor 60* and HKDC1 act conf 39.
`Cc1ccc(-c2nnc(SCC(=O)n3c4c(c5ccccc53)CCCC4)o2)cc1` gave IMP-1 inh 1, VIM-2 inhibitor -1 and MIN6 prolif -2.
For CCCC[n+]1c2ccccc2cc2ccccc21 the results were IMP-1 inh 0, ATG4B inh 0, VIM-2 inhibitor 1, PvdQ acylase -11, HKDC1 inhibitor 42*, MIN6 prolif -5 and HKDC1 act conf -1.
`C[n+]1c2cc(N)ccc2cc2ccc(N)cc21` gave ATG4B inh inactive, PvdQ acylase -1, HKDC1 inhibitor 44*! and HKDC1 act conf -20.
Screening CCSc1nnnn1-c1ccccc1 returned IMP-1 inh -3, ATG4B inh -13, VIM-2 inhibitor -2, PvdQ acylase -10, HKDC1 inhibitor -11 and MIN6 prolif -3.
`Cc1cc(C)n2nc(SCc3nnc(SCc4ccccc4Cl)s3)nc2n1` gave IMP-1 inh -2, ATG4B inh 11, VIM-2 inhibitor 0, PvdQ acylase 0, HKDC1 inhibitor 41*, MIN6 prolif 2 and HKDC1 act conf 43.
